Assay results from different studies.
Protocols differ between the studies behind these lines.
Organism: Severe acute respiratory syndrome coronavirus 2

Compound | observed | action | cells | time | notes | IC50
CCN(CC)CCOc1ccc(C(O)(Cc2ccc(Cl)cc2)c2ccc(C)cc2)cc1 (stereo not drawn) | viral replication | inhibitor | Vero C1008 |  |  | 4.68 µM
CC(CN1c2ccccc2Sc2ccccc21)N(C)C (stereo not drawn) | viral replication | inhibitor | A549-ACE2 |  |  | 0.575 µM
CC(=O)OC[C@H]1O[C@@H](Sc2nc(N)c(C(=O)Nc3ccccc3)c(=S)[nH]2)[C@H](OC(C)=O)[C@@H](OC(C)=O)[C@H]1OC(C)=O | viral replication |  | Vero C1008 | 72 h |  | 86 µM
CC[C@@H]1C[C@]1(NC(=O)[C@@H]1C[C@@H]2CN1C(=O)[C@H](C(C)(C)C)NC(=O)OCC(C)(C)CCCCc1cccc3c1CN(C3)C(=O)O2)C(=O)NS(=O)(=O)C1CC1 | viral replication |  | HEK-293T |  |  | 3 µM
COc1ccc(NC(=O)c2c(N)nc(S[C@@H]3O[C@H](COC(C)=O)[C@@H](OC(C)=O)[C@H](OC(C)=O)[C@H]3OC(C)=O)[nH]c2=S)cc1 | viral replication |  | Vero C1008 | 72 h |  | 169 µM
COc1cc(Nc2c(C#N)cnc3cc(OCCCN4CCN(C)CC4)c(OC)cc23)c(Cl)cc1Cl | viral replication | inhibitor | Huh-7 |  |  | 0.02 µM
COc1c(O)cc2oc(-c3ccccc3)cc(=O)c2c1O | viral replication | inhibitor | Vero C1008 |  |  | 15.1 µM
COc1ccc2c(O[C@@H]3C[C@H]4C(=O)N[C@]5(C(=O)NS(=O)(=O)C6CC6)C[C@H]5/C=C\CCCCN(C)C(=O)[C@@H]4C3)cc(-c3nc(C(C)C)cs3)nc2c1C | viral replication |  | HEK-293T |  |  | 2.3 µM
CC(Nc1nc(N2CCNCC2)nc2ccccc12)c1ccccc1N (stereo not drawn) | viral entry | inhibitor |  |  | pseudovirus | 35.5 µM
COCCCC/C(=N\OCCN)c1ccc(C(F)(F)F)cc1 | viral replication | inhibitor | A549-ACE2 |  |  | 2.09 µM
CC(C)N1CCN(c2ccc(OCC3COC(Cn4cncn4)(c4ccc(Cl)cc4Cl)O3)cc2)CC1 (stereo not drawn) | viral replication | inhibitor | Vero C1008 |  |  | 11.9 µM
O=C1CCC(N2C(=O)c3ccccc3C2=O)C(=O)N1 (stereo not drawn) | viral replication | inhibitor | Huh-7 |  |  | > 2 µM
C[C@@H]1O[C@@H](O[C@H]2C[C@@H](O)[C@]3(CO)[C@H]4[C@H](O)C[C@]5(C)[C@@H](C6=CC(=O)OC6)CC[C@]5(O)[C@@H]4CC[C@]3(O)C2)[C@H](O)[C@H](O)[C@H]1O | viral replication | inhibitor | Vero C1008 |  |  | 0.03 µM
C[C@@H](O)[C@H]1C(=O)N2C(C(=O)O)=C(S[C@@H]3CN[C@H](C(=O)N(C)C)C3)[C@H](C)[C@H]12 | viral replication | inhibitor | Huh-7 |  |  | > 2 µM
Cc1ccc(NC(=O)c2c(N)nc(S[C@@H]3O[C@H](CO)[C@@H](O)[C@H](O)[C@H]3O)[nH]c2=S)cc1 | viral replication |  | Vero C1008 | 72 h |  | 73.7 µM
CCCC(CCC)C(=O)O | viral replication | inhibitor | Huh-7 |  |  | > 2 µM
CC[C@H](C)[C@H]1C(=O)N2CCC[C@H]2C(=O)O[C@H](C(C)(C)C)C[C@@H](C)C[C@H](O)[C@H](C)C2=N[C@@H](CCC(=O)N[C@@H](Cc3ccc(OC)cc3)C(=O)N(C)[C@@H](C)C(=O)N1C)CS2 | viral replication | inhibitor | Vero C1008 |  |  | 0.17 µM
NC(=O)c1ncn([C@@H]2O[C@H](CO)[C@@H](O)[C@H]2O)n1 | viral replication | inhibitor | Vero C1008 |  |  | > 10 µM
Clc1ccc(C(Cn2ccnc2)OCc2ccsc2Cl)c(Cl)c1 (stereo not drawn) | viral replication | inhibitor | Calu-3 | 40 h |  | 2.43 µM
CC(C)(C)OC(=O)N[C@H]1CCCCC/C=C\[C@@H]2C[C@@]2(C(=O)NS(=O)(=O)C2CC2)NC(=O)[C@@H]2C[C@@H](OC(=O)N3Cc4cccc(F)c4C3)CN2C1=O | viral replication |  | HEK-293T |  |  | > 50 µM
O=c1c(O[C@@H]2O[C@H](CO)[C@@H](O)[C@H](O)[C@H]2O)c(-c2ccc(O)c(O)c2)oc2cc(O)cc(O)c12 | viral replication | inhibitor | Huh-7 |  |  | > 2 µM
CCC(CC)COC(=O)[C@H](C)N[P@](=O)(OC[C@H]1O[C@@](C#N)(c2ccc3c(N)ncnn23)[C@H](O)[C@@H]1O)Oc1ccccc1 | plaque formation | inhibitor | Vero C1008 |  |  | 0.19 µM
CC(C)(C)[C@]1(O)CCN2C[C@H]3c4ccccc4CCc4cccc(c43)[C@@H]2C1 | viral replication |  | Vero C1008 |  |  | 6.17 µM
Nc1c2ccccc2nc2ccccc12 | viral replication | inhibitor | Calu-3 | 40 h |  | 4.44 µM

Compound | observed | action | cells | time | notes | IC50
Nc1nc(S)[nH]c(=S)c1C(=O)Nc1ccccc1 | viral replication |  | Vero C1008 | 72 h |  | 341 µM
COc1ccc2c(c1)[C@]13CCCC[C@@H]1[C@H](C2)N(C)CC3 | viral replication | inhibitor | A549-ACE2 |  |  | 4.17 µM
CCc1nc(C(N)=O)c(Nc2ccc(N3CCC(N4CCN(C)CC4)CC3)c(OC)c2)nc1NC1CCOCC1 | viral replication | inhibitor | Huh-7 |  |  | 0.255 µM
C=C1C(=O)[C@@]23[C@H](O)C[C@@H]4C(C)(C)C(=O)CC[C@@]4(C)[C@@H]2CC[C@@H]1[C@H]3O | viral replication | inhibitor | Calu-3 | 40 h |  | 2.9 µM
NC(=O)c1nc(F)c[nH]c1=O | viral replication | inhibitor | Vero C1008 |  |  | > 100 µM
COc1cccc2c1C(=O)c1c(O)c3c(c(O)c1C2=O)C[C@@](O)(C(C)=O)C[C@@H]3O[C@H]1C[C@H](N)[C@H](O)[C@H](C)O1 | viral replication | inhibitor | Calu-3 | 40 h |  | 1.23 µM
Nc1nc(S[C@@H]2O[C@H](CO)[C@H](O)[C@H](O)[C@H]2O)[nH]c(=S)c1C(=O)Nc1ccc(Cl)cc1 | viral replication |  | Vero C1008 | 72 h |  | 15.4 µM
CC(C)c1nc(CN(C)C(=O)N[C@H](C(=O)N[C@@H](Cc2ccccc2)C[C@H](O)[C@H](Cc2ccccc2)NC(=O)OCc2cncs2)C(C)C)cs1 | viral replication | inhibitor | Vero C1008 |  |  | 11.7 to 19.9 µM
CCCCc1oc2ccc(NS(C)(=O)=O)cc2c1C(=O)c1ccc(OCCCN(CCCC)CCCC)cc1 | viral replication | inhibitor | Calu-3 | 40 h |  | 2.95 µM
C[C@]12C=CC(=O)C=C1CC[C@@H]1[C@@H]2[C@@H](O)C[C@@]2(C)[C@H]1C[C@H]1O[C@@H](C3CCCCC3)O[C@]12C(=O)CO | viral replication |  | VeroE6/TMPRSS2 |  |  | 8.1 µM
CN(C)CCCN1c2ccccc2Sc2ccc(Cl)cc21 | viral replication | inhibitor | A549-ACE2 |  |  | 2.24 µM
CCOP(=O)(OCC)N1C/C(=C\c2ccccc2)C(=O)C2(C1)C(c1ccccc1)CN(C)C21C(=O)Nc2ccc(Cl)cc21 (stereo not drawn) | viral replication | inhibitor | Vero C1008 | 72 h |  | 10.4 µM
Nc1nc(S[C@@H]2O[C@H](CO)[C@H](O)[C@H](O)[C@H]2O)[nH]c(=S)c1C(=O)Nc1ccccc1 | viral replication |  | Vero C1008 | 72 h |  | 18.5 µM
CCN(CC)CCOc1ccc2c(c1)C(=O)c1cc(OCCN(CC)CC)ccc1-2 | viral replication | inhibitor | Vero | 24 h |  | 79.2 µM
CCOP(=O)(OCC)N1C/C(=C\c2ccc(Br)cc2)C(=O)C2(C1)C(c1ccc(Br)cc1)CN(C)C21C(=O)Nc2ccccc21 (stereo not drawn) | viral replication | inhibitor | Vero C1008 | 72 h |  | 8.88 µM
COc1cc2c(cc1OC)CN(CCc1ccc(NC(=O)c3cccc4c(=O)c5cccc(OC)c5[nH]c34)cc1)CC2 | viral replication | inhibitor | A549-ACE2 |  |  | 3.89 µM
CCOC(=O)N1CCC(=C2c3ccc(Cl)cc3CCc3cccnc32)CC1 | viral replication | inhibitor | Huh-7 |  |  | > 2 µM
OC(c1cc(C(F)(F)F)nc2c(C(F)(F)F)cccc12)C1CCCCN1 (stereo not drawn) | viral replication | inhibitor | Vero C1008 |  |  | 7.11 µM
CC(C)CCCCCCCCC[C@@H]1CC(=O)N[C@@H](CCC(=O)O)C(=O)N[C@@H](CC(C)C)C(=O)N[C@H](CC(C)C)C(=O)N[C@@H](C(C)C)C(=O)N[C@@H](CC(=O)O)C(=O)N[C@H](CC(C)C)C(=O)N[C@@H](CC(C)C)C(=O)O1 | viral replication | inhibitor | Vero | 24 h |  | > 0.4 µg/mL
COC(=O)c1ccc2c(c1)NC(=O)/C2=C(\Nc1ccc(N(C)C(=O)CN2CCN(C)CC2)cc1)c1ccccc1 | viral replication | inhibitor | Huh-7 |  |  | > 2 µM
COc1ccc(CN2CCN(Cc3ccccc3)CC2)cc1 | viral replication |  | Vero C1008 |  |  | 1.58 µM
CCSc1ccc2c(c1)N(CCCN1CCN(C)CC1)c1ccccc1S2 | viral replication | inhibitor | Vero C1008 |  |  | 7.09 µM
CCN(CC)CCOc1ccc(C(O)(Cc2ccc(Cl)cc2)c2ccc(C)cc2)cc1 (stereo not drawn) | viral replication |  | Vero C1008 |  |  | 0.759 µM
CCCCCOc1ccc(-c2ccc(-c3ccc(C(=O)N[C@H]4C[C@@H](O)[C@@H](O)NC(=O)[C@@H]5[C@@H](O)[C@@H](C)CN5C(=O)[C@H]([C@@H](C)O)NC(=O)[C@H]([C@H](O)[C@@H](O)c5ccc(O)cc5)NC(=O)[C@@H]5C[C@@H](O)CN5C(=O)[C@H]([C@@H](C)O)NC4=O)cc3)cc2)cc1 | viral replication | inhibitor | Vero | 24 h |  | 5.4 µg/mL
